MrgX1 antagonist – antagonists of human MrgX1 receptor; Q96LB2; MRGX1-HEK293 calcium flux, Fluo-4, BAM8-22 antagonism; stronger effect = lower value; B-score at 10 µM; hit rate 1.3% among 310,000; AID 588676;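 active = calcium-response B-score plate-corrected more than 3 library SD below zero, starting fluorescence within 5 deviations, no agonist response on first addition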;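 also: peak minus trough fluorescence over baseline after final BAM8-22 challenge near maximal dose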
Target sequence (Q96LB2 whole entry, looked up): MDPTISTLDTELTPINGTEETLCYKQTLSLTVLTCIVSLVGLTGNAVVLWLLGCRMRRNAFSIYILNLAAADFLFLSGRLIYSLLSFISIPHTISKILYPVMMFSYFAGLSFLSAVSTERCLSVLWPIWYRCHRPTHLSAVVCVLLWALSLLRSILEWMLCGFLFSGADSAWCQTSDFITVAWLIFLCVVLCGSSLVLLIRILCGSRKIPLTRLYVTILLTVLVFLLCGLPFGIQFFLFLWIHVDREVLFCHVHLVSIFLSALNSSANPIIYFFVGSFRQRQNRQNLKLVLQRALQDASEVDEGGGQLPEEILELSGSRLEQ
RGS4 inh – human RGS4 inhibition; HEK293 M3R/RGS4 inducible, Fluo-4 calcium flux; stronger effect = higher value; triggered by carbachol at its EC20; B-score at 10 µM; hit rate 0.45% among 310,000;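 active = B-score, a plate-corrected calcium signal, over three deviations above library mean, with baseline fluorescence within five deviations of library mean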;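 also: RGS4 expression induced by doxycycline in cells with stable M3 receptor; B-score is computed from the integrated fluorescence ratio over baseline after carbachol; higher B-score means a larger calcium signal and so more RGS4 inhibition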
Target sequence (P49798 whole entry, looked up): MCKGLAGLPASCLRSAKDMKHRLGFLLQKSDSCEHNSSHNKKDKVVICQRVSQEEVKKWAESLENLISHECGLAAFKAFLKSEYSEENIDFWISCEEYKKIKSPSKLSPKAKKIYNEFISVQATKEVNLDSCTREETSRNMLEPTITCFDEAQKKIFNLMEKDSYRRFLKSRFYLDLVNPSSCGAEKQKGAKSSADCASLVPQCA
MrgX1 allo act – allosterically activates human MrgX1 receptor signaling; Q96LB2; MrgX1-HEK293, Fluo-4 calcium flux, FDSS; stronger effect = higher value; B-score at 10 µM; hit rate 0.63% among 310,000;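 active = plate-corrected calcium response at least 3 library SD above typical, normal starting fluorescence, not activating the receptor alone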;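 also: compound read alongside a low EC10 to EC30 dose of BAM8-22 agonist; peak minus trough fluorescence over baseline measured at the second addition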
RGS4 pot – RGS4 potentiation or activation; HEK293 M3R/inducible RGS4, carbachol calcium flux Fluo4; stronger effect = lower value; B-score at 10 µM; hit rate 0.92% among 310,000;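 active = B-score of the integrated calcium signal more than 4 SD below the library mean, with starting fluorescence not abnormally high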;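 also: negative B-score means reduced calcium response which marks RGS4 activation or potentiation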
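Material: M3R-expressing HEK293 line, RGS4 induced by doxycycline | Schedule: Overnight RGS4 induction, 30 min dye load 37 °C, 20 min compound RT | Measured by: Fluo4 fluorescence kinetic imaging of calcium | Read-out: Integrated calcium ratio converted to B score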
MrgX1 ag – human MrgX1 receptor agonism, primary screen | Q96LB2 | MrgX1-HEK293 cells, Fluo-4 calcium fluorescence, agonist mode; stronger effect = higher value | B-score at 10 µM | hit rate 0.44% among 310,000 | AID 588627;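 active = calcium response B-score plate-corrected fluorescence ratio at least 3 library SD, with starting fluorescence B-score inside 5 SD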
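Assay system: stable human MrgX1 HEK293 cell line. Quantity: 15,000 cells per well. Schedule: cells plated overnight, dye loaded 0.5 h 37 °C, 0.5 h room temperature. Detection: Fluo-4 NW calcium-flux fluorescence, kinetic read. Read-out basis: peak-minus-minimum fluorescence over baseline, converted to B scores. Control set: positive and negative control wells on each plate.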
MrgX1 antag conf – human MrgX1 receptor antagonism, re-confirmation screen. shares compounds with MrgX1 antagonist. MrgX1-HEK293, BAM8-22 calcium flux, Fluo-4; stronger effect = lower value. remaining BAM8-22 calcium response % of control (stronger effect = lower value), % at 10 µM. hit rate 19% among 2,300;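 active = remaining agonist calcium response no higher than 100% minus 3 SD of agonist-only control wells, with starting fluorescence near control levels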;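 also: agonist BAM8-22 given at a near maximal EC90 to ECmax level; peak minus minimum fluorescence divided by baseline after agonist addition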
HEK293 Ca flux – MrgX1 antagonist counter-screen hit in parental HEK293 cells; shares compounds with MrgX1 antagonist; Fluo-4 calcium fluorescence, FDSS; fluorescence ratio F(max-min)/F0 at 10 µM; hit rate 2% among 4,000; AID 624111;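 active = duplicate-averaged calcium fluorescence ratio at least three times the standard deviation of buffer wells, a nonspecific response in parental cells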
HEK293 Ca counter – activity in parental HEK293 cells without MrgX1 | shares compounds with MrgX1 antagonist | fluorescence ratio F(max-min)/F0 at 10 µM | parental HEK293 calcium flux, Fluo-4 fluorescence ratio; stronger effect = higher value | AID 624114 | hit rate 0.4% among 4,000;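 active = calcium fluorescence ratio, averaged over duplicates, at least 3 SD of the buffer-well ratio, meaning a nonspecific response in receptor-free cells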;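 also: untransfected parental HEK293 lacking MrgX1 used as counterscreen for MrgX1 allosteric activators; fluorescence change taken during the second addition on a kinetic imager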
HEK293 Ca cntr2 – activity in parental HEK293 cells lacking MrgX1 receptor; shares compounds with MrgX1 antagonist; AID 624115; Fluo-4 calcium fluorescence (FDSS); stronger effect = higher value; hit rate 8.7% among 4,000; fluorescence ratio F(max-min)/F0 at 10 µM;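 active = calcium fluorescence ratio at least three times the spread of buffer wells, meaning a non-specific response in parental cells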
The depositor's hits bear a star; i = inactive; . = not tested or not shown. A selection: hits, their analogues and other compounds. The true share with any hit is near 3.5%.

SMILES	MrgX1 antagonist	RGS4 inh	MrgX1 allo act	RGS4 pot	MrgX1 ag	MrgX1 antag conf	HEK293 Ca flux	HEK293 Ca counter	HEK293 Ca cntr2
COc1ccc(N2CC(C(=O)Nc3ccccc3N3CCCC3)CC2=O)c(OC)c1 (stereo not drawn)	-5.8*	i	i	i	i	i	i	i	i
O=C(CC(=O)NCc1ccc(Cl)cc1)NCc1ccccc1	i	i	i	i	i	.	.	.	.
Cc1cc(C)cc(NC(=O)CSc2nc3[nH]ncc3c(=O)[nH]2)c1	-9.1*	i	i	i	i	i	i	i	i
CN1CCc2c(sc3c2C(=O)NC(c2ccccc2)N3)C1 (stereo not drawn)	-9.5*	i	i	i	i	i	i	i	i
CN(C(=O)COC(=O)c1cccnc1Nc1ccccc1F)C1CCS(=O)(=O)C1 (stereo not drawn)	i	i	i	i	i	.	.	.	.
CCCN(CCC)S(=O)(=O)c1ccc(C(=O)Nc2nc3c(s2)CCc2ccccc2-3)cc1	-5.2*	i	i	i	i	i	i	i	i
O=C(Nc1ccccc1C(=O)N1CCCC1)C1CCN(c2ncccn2)CC1	-7.2*	i	i	i	i	i	i	i	i
Cc1ccc(S(=O)(=O)c2ccc(Cl)cc2)cc1S(=O)(=O)N(C)CC(=O)O	-5.9*	i	i	i	i	i	i	i	i
Cc1ccccc1-c1nnnn1C1CCS(=O)(=O)C1 (stereo not drawn)	-6.4*	i	i	i	i	i	i	i	i
COc1ccc2c(c1)CC/C2=N\NC(=O)c1ccccc1	-18*	i	i	i	i	i	i	i	i
O=C(Cc1cccs1)NCc1ccc2c(c1)OCO2	-8*	i	i	i	i	i	i	i	i
Cc1cc(OCc2cc(C(=O)N(C)C3CCOC3)no2)cc(C)c1Cl (stereo not drawn)	i	i	i	i	i	.	.	.	.
Cc1cc(C)n2ncc(C(=O)Nc3cccc(O)c3)c2n1	-5.9*	i	i	i	i	i	i	i	i
COP(=O)(c1ccc(N(C)C)cc1)C(O)c1ccccc1 (stereo not drawn)	i	i	i	i	i	.	.	.	.
CN(CC(=O)Nc1cccnc1)S(=O)(=O)c1ccc(Br)cc1	i	i	i	i	i	.	.	.	.
Cc1ccc2c(C(=O)CN3CCN(C(=O)c4ccco4)CC3)c(C)[nH]c2c1	i	i	i	i	i	.	.	.	.
CCCCCCCCCCOC(=O)Cn1c(COc2ccccc2OC)[n+](C)c2ccccc21	-11*	i	i	-8.4*	i	59%*	i	i	i
COc1ccc(NC(=O)CSCC(=O)Nc2nnc(C)s2)cc1	i	i	i	i	i	.	.	.	.
O=C1c2cnccc2CN1Cc1ccccc1	-5.3*	i	i	i	i	i	i	i	i
CC(C)NC(=O)c1sc2nc(-c3cccs3)cc(-c3cccs3)c2c1N	-9*	i	i	i	i	i	i	i	i
COc1cccc(-c2nc(CS(=O)(=O)CC(=O)N3CCc4ccccc43)c(C)o2)c1	-4.9*	i	i	i	i	i	i	i	i
CCCCCc1ccc(OCCCC[n+]2ccc(C)cc2)c(CCCCC)c1	i	i	i	i	i	.	.	.	.
COc1ccc(N2C(=O)CCC(C(=O)N3CCOCC3)C2c2ccc(F)cc2)cc1 (stereo not drawn)	-4.8*	i	i	i	i	i	i	i	i
Cc1cc2oc(=O)cc(CN3CCN(S(=O)(=O)c4ccc5c(c4)OCCO5)CC3)c2cc1C	-8.6*	i	i	i	i	i	i	i	i
O=C(Oc1ccccc1)N1CCCC1	i	i	i	i	i	.	.	.	.
SMILES	MrgX1 antagonist	RGS4 inh	MrgX1 allo act	RGS4 pot	MrgX1 ag	MrgX1 antag conf	HEK293 Ca flux	HEK293 Ca counter	HEK293 Ca cntr2
Cc1nn(CCc2nn[nH]n2)c2nc(-c3ccc(C4CCCCC4)cc3)cc(C(F)(F)F)c12	-21*	i	i	-8.5*	i	2.0%*	i	i	84*
Cc1cccc(OCCCC(=O)NC2CCCCC2)c1	-6.7*	i	i	i	i	i	i	i	i
Cc1cccc(NC(=S)NC(C)CCc2ccccc2)c1 (stereo not drawn)	-7.8*	i	i	i	i	i	i	i	i
CCC(C)N(C(=O)COC(=O)c1ccc(=O)n(Cc2ccccc2)n1)C1CCS(=O)(=O)C1 (stereo not drawn)	i	i	i	i	i	.	.	.	.
CC1(c2nnc(-c3ccccc3)o2)CC(c2ccccc2)=NO1 (stereo not drawn)	i	i	i	i	i	.	.	.	.
Cc1nc(N2CCN(Cc3ccccc3)CC2)nc2c1C(=O)CC(C)C2 (stereo not drawn)	i	i	i	i	i	.	.	.	.
Cc1ccc2oc(-c3cccc(NC(=S)NC(=O)c4cccs4)c3)nc2c1	i	i	i	i	i	.	.	.	.
COc1ccccc1CNC(=O)C(=O)NCC1CCCN1S(=O)(=O)c1cccs1 (stereo not drawn)	-4.8*	i	i	i	i	83%*	i	i	i
Cc1ccc(S(=O)(=O)Nc2ccccc2-c2ccccc2NS(=O)(=O)c2ccc(C)cc2)cc1	i	i	i	i	i	.	.	.	.
Cc1ccc(S(=O)(=O)N2CCCC2CNC(=O)C(=O)Nc2ccc(F)cc2F)cc1 (stereo not drawn)	i	i	i	i	i	.	.	.	.
CS(=O)(=O)c1ccc(Cl)c(NC(=O)c2cccc(-n3cnnn3)c2)c1	i	i	i	i	i	.	.	.	.
c1coc(C2Nc3ccccc3-c3nc4ccccc4n32)c1 (stereo not drawn)	-6.3*	i	i	i	i	i	i	i	i

Source: PubChem BioAssay
